Source: PubChem BioAssay (several laboratories)
SUMO Mot1 rescue: yeast Mot1-301 growth rescue at high temperature, primary screen, SUMOylation pathway inhibitor project, S. cerevisiae, ATP luminescence, 38.5C; AID 2716, 2010; S. cerevisiae Mot1-301 growth rescue; percent above DMSO median, 100 means doubled; 320,000 tested, 1% active; growth rescue, % at 18.8 µM;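 active = every valid replicate shows activation above 250% relative to neutral control wells; inactive = the rest, any valid replicate at or below 250%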;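 note: OY570 slx delta 5 strain wells were the positive control but not used for scaling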
AI-2 QS modul: Vibrio harveyi AI-2 quorum sensing modulators, primary screen, JMH597 strain, luminescence/OD600 ratio; activity change, % at 7.5 µM; Vibrio harveyi JMH597 AI-2 luminescence/OD600 ratio, 9 h; active compounds read low; strain lacks LuxN and CqsS sensors; 0 = neutral-control median; 300,000 tested, 0.4% active; in the data active = activity change below about -75%, passing the limit was not always enough; inconclusive = no clear call, values can overlap the other calls;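 note: luminescence divided by OD600 gain over 9 h not by final OD600 alone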
KCC2 mod: KCC2 cotransporter modulators, thallium flux, primary screen, cell-based, HEK293 KCC2, FluoZin-2 fluorescence, MLSMR; KCC2 cells, thallium flux FluoZin-2 fluorescence; AID 1456, 2008; B-score of Tl+ flux slope (higher = more flux/activation; lower = inhibition) at 10 µM; 190,000 tested, 2.2% active; Solute carrier family 12 member 5 (Homo sapiens), Q9H2X9;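 active = thallium flux slope and its plate-corrected score both differing from the plate sample mean at a set confidence after two filtering rounds, in either direction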;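 note: slope of fluorescence scaled to starting intensity during 10 to 20 s after thallium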
KCNQ1 pot: potentiators or activators of KCNQ1 channel, primary screen, cell-based, thallium flux, high-throughput; CHO-K1 KCNQ1, thallium flux FluxOR fluorescence; active compounds read high; B-score at 10 µM; 310,000 tested, 0.35% active; AID 2648, 2010;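 active = fluorescence ratio B-score, a plate-corrected score, at least three library SD, with initial intensity B-score within 5 SD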
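Schedule – 37 °C overnight plating, 90-min dark dye load, 20-min compound pretreatment · System – stable KCNQ1 CHO-K1 line · Probe or stimulus – thallium- and potassium-containing depolarizing buffer · Measured by – kinetic FluxOR fluorescence, 10 s baseline plus 110 s post-stimulus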
KCNQ1 inh: inhibitors of human KCNQ1 channel, primary screen, cell-based, thallium flux, high-throughput; CHO-K1 KCNQ1, FluxOR thallium flux fluorescence; active compounds read high; B-score at 10 µM; 310,000 tested, 1.3% active; AID 2642, 2010;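 active = compounds whose thallium flux B-score, printed positive for inhibition, exceeds three library SD while starting fluorescence stays within three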;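 note: channel opened by potassium depolarization with thallium stimulus after 20 min compound exposure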
hERG protect: hERG rescue from dofetilide block, primary screen, cell-based, CHO-hERG, FluxOR thallium flux, dofetilide IC70; Voltage-gated inwardly rectifying potassium channel KCNH2 (Homo sapiens), Q12809; dofetilide IC70 present; activation (rescue from dofetilide block), less the hit threshold, % at 10 µM; 310,000 tested, 0.51% active;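 active = activation above the mean of controls blocked by dofetilide plus 5 SD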;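 note: thallium influx through hERG after potassium depolarization seen as dye fluorescence rise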
Numbers without * were called inactive; i = inactive; u = inconclusive; x = not tested or not shown; + = active, no number. This is a sample that favours compounds with a hit; in the whole collection about 4.2% have one here.

SMILES	SUMO Mot1 rescue	AI-2 QS modul	KCC2 mod	KCNQ1 pot	KCNQ1 inh	hERG protect
COc1cccc(NC(=O)COc2ncnc3sc(C)c(C)c23)c1	1	-76*	0.78	i	i	-6
Cc1ccc(-n2nnnc2CNC(=O)c2ccc3c(c2)OCO3)cc1C	330*	16	x	i	i	-1
COc1ccc(/C(N)=N/OC(=O)/C=C/c2ccccc2)cc1	154	6	-1.5	i	i	-6
O=S(=O)(NC1CCN(Cc2ccccc2)CC1)c1ccc2ccccc2c1	322*	28	0.042	i	i	-10
Cc1ccc(S(=O)(=O)NCCc2cn3nc(C)c(C)nc3n2)cc1C	267*	9	x	i	i	-7
CCOC(=O)C1=C(C)NC2=C(C(=O)CC(c3cccs3)C2)C1c1cccs1 (stereo not drawn)	-13	x	-1.5	i	i	-2
C=CCNC(=S)N1CCC(C(=O)c2ccc(Cl)cc2)CC1	10	25	x	i	i	-4
COc1ccc(-c2nn(C)c(=O)[nH]2)cc1	-1	17	x	i	i	-4
C=CCCCCCCCCC(=O)Nc1ncccn1	5	30	1.1	i	i	-9
Cc1ccc(-c2cccc(C3CC=CC4C3C(=O)N(Cc3ccccc3)C4c3ccc4ccccc4c3)c2)cc1 (stereo not drawn)	22	-10	0.37	i	i	8.4*
CCOc1ccc(C(=O)/C=C/c2ccc(OC)c(OC)c2)cc1	8	6	-0.38	i	i	-8
CC(C)c1ccccc1NC(=O)CNCCOc1ccccc1F	21	2	x	i	6*	-6
c1ccc2c(c1)CCN(c1nc(CN3CCOCC3)nc3sc4c(c13)CCCC4)C2	-8	25	-0.41	i	6*	-13
O=C(Nc1ccc(F)cc1F)c1sccc1SCc1cccc(C(F)(F)F)c1	7	15	-0.28	i	8*	-14
COc1cccc(/C=C/C(=O)c2ccc(C)c([N+](=O)[O-])c2)c1	500*	7	1.3	i	i	-7
NC(=S)N=Nc1c(O)n(Cc2ccc(Br)cc2)c2ccccc12	-2	5	3.4	i	i	15*
O=C(/C=C/c1cccs1)NC(=S)NNC(=O)c1ccccc1O	11	59	12*	i	i	-12
CCOC(=O)C1=C(C)n2c(s/c(=C/c3cccc([N+](=O)[O-])c3)c2=O)=NC1c1ccc(O)c(OC)c1 (stereo not drawn)	-7	0	0.21	i	6*	-14
Cc1cccc(C(=O)NCC(=O)NNC(=O)c2ccccc2O)c1	-9	-1	x	i	i	-13
S=C(Nc1ccc(Br)cc1)NC1CCCC1	-9	18	-0.27	i	i	-4
COc1cccc(Oc2ccc(C(F)(F)F)cc2NC(=O)C2=COCCO2)c1	-2	9	x	i	10*	-8
C/C(=N\NC(=O)C1CC1)c1ccccc1Br	1	-3	x	i	i	-13
COCCN(Cc1cc2cc3c(cc2nc1Cl)OCO3)C(=O)c1ccc(C)cc1	-14	19	0.03	29*	i	-6
CCOC(=O)c1c(C)nc2c(c1-c1cc(OC)c(OC)c(OC)c1)C(=O)c1ccccc1-2	2	26	-0.45	i	i	-4
COc1ccccc1/C=C/C=C1\Oc2c(ccc(O)c2CN2CCN(CCO)CC2)C1=O	12	14	i	i	6*	-21
